Assay results reported in publication PMC6482435 (Biochemistry, 2019).
pEC50: −log10 of the molar value.

Experiments:
Experiment in all cases: Yeast-based OR sensor, GFP dose-response
Format in all cases: cell-based
OR10S1 = biological target: T1, OR10S1 (Homo sapiens, UniProt Q8NGN2)
T1 sequence (Q8NGN2 1-331): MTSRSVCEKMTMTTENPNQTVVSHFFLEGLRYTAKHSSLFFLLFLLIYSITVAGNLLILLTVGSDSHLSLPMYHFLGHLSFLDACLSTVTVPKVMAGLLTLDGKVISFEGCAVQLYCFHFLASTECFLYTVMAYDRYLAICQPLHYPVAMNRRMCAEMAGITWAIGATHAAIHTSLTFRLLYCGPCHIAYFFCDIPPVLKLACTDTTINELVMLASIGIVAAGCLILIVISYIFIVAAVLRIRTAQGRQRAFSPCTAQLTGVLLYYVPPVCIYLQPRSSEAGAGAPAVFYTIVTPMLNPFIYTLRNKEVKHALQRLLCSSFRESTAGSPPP
Procedure, shortened: (§1)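 Yeast-codon-optimized human OR in S. cerevisiae PPY140 (Δfar1 Δste2 Δsst2) with PFIG1-eGFP reporter. Cells pre-grown 18 h at 15 °C in SD(HL–), exposed to test compound 0–1000 μM final, 1% DMSO, 4 h at 30 °C. Flow-cytometric geometric mean GFP, 10000 cells; triplicate; two-tailed t test vs DMSO; empty-vector strain run same day; EC50 from dose-response fit.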

OR2T4 = biological target: T2, OR2T4 (Homo sapiens, UniProt Q8NH00); conditions: for OR-dependent activation, conclusion in words: OR2T4 vs no OR control; for increase in the signal after activation: OR2T4, dose-response curve, compared to DMSO control; for increase in percent GFP expression compared to the no receptor control: OR2T4 vs empty-vector control strain
T2 sequence (Q8NH00 1-348): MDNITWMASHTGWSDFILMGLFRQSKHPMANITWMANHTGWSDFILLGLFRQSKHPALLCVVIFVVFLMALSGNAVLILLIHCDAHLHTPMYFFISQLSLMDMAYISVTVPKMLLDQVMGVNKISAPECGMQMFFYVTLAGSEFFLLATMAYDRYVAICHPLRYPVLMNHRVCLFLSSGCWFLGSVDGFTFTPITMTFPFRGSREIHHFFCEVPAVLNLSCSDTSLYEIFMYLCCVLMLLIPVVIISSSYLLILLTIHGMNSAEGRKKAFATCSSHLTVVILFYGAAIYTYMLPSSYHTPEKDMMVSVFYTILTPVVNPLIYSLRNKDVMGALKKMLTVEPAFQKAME
Procedure, shortened: as §1

OR2A7 = biological target: T3, OR2A7 (Homo sapiens, UniProt Q96R45); conditions: for OR-dependent activation, conclusion in words: OR2A7 vs no OR control
T3 sequence (Q96R45 1-310): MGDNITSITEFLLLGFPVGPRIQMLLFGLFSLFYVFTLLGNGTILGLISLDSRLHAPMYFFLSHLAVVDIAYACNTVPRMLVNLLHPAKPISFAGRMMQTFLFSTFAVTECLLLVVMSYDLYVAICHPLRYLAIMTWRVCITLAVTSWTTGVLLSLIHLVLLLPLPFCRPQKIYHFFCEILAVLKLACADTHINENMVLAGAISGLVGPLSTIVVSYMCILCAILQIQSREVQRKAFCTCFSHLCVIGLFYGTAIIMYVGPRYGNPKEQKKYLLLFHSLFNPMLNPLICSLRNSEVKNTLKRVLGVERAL
Procedure, shortened: as §1

OR51B5 = biological target: T4, OR51B5 (Homo sapiens, UniProt Q9H339); conditions: for increase in the signal after activation: OR51B5, dose-response curve, compared to DMSO control
T4 sequence (Q9H339 1-312): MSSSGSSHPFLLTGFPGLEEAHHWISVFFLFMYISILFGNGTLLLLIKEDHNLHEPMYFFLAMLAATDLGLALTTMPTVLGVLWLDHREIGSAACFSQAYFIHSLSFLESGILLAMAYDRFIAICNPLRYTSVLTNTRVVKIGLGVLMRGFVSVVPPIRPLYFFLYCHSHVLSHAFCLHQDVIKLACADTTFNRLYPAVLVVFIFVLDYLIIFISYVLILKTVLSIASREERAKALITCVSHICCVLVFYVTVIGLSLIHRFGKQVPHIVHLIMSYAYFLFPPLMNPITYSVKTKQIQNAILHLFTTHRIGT
Procedure, shortened: as §1

OR2A42 = biological target: T5, OR2A42 (Homo sapiens, UniProt Q8NGT9)
T5 sequence (Q8NGT9 1-310): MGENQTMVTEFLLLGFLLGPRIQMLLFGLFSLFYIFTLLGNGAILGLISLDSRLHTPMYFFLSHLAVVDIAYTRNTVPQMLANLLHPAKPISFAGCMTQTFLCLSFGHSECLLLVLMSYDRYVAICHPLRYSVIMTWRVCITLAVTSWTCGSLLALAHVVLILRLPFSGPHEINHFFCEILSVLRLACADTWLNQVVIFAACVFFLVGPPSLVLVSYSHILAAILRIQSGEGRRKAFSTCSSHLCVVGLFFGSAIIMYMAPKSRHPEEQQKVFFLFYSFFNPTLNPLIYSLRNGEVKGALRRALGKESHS
Procedure, shortened: as §1

OR2W3 = biological target: T6, OR2W3 (Homo sapiens, UniProt Q7Z3T1)
T6 sequence (Q7Z3T1 1-314): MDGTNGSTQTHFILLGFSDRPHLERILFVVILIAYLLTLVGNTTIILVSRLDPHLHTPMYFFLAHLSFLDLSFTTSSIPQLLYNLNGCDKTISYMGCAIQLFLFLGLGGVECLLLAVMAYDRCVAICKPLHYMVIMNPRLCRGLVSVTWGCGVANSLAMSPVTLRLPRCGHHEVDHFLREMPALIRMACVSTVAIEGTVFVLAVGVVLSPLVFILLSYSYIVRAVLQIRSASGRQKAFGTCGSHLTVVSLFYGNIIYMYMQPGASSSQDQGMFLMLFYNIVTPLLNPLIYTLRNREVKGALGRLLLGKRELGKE
Procedure, shortened: as §1

OR2L13 = biological target: T7, OR2L13 (Homo sapiens, UniProt Q8N349); conditions: OR2L13, dose-response curve, compared to DMSO control
T7 sequence (Q8N349 1-312): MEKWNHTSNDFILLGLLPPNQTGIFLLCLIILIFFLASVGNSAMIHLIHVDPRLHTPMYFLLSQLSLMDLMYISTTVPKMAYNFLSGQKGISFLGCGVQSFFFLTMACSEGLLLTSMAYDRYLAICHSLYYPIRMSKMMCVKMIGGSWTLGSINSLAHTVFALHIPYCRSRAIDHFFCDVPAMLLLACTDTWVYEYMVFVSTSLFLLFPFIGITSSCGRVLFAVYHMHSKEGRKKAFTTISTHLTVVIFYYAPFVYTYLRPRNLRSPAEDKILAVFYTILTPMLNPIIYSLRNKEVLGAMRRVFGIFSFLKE
Procedure, shortened: as §1

CCCCCCCCC=O [nonanal]
increase in the signal after activation (OR10S1; OR10S1, dose-response curve, compared to DMSO control): > 2 fold
OR-dependent activation, conclusion in words (OR10S1; OR10S1 vs no OR control): the no OR control shows a similar increase in GFP expression

CC(C)(C)c1ccccc1 [TBB, tert-butylbenzene]
OR-dependent activation, conclusion in words (OR2T4): not OR dependent
OR-dependent activation, conclusion in words (OR2A7): not OR dependent

CC1=CCC2CC1C2(C)C (stereo not drawn) [α-pinene, alpha-pinene]
pEC50 (OR2T4; EC50, OR2T4 yeast sensor, GFP expression, 4 h, 0-1000 μM chemical, 1% DMSO): 3.18
increase in the signal after activation (OR2T4): > 2 fold
maximal level of GFP expression of OR2T4, higher than that of OR2A7 (OR2T4; OR2T4 relative to OR2A7): 63%
increase in percent GFP expression compared to the no receptor control (OR2T4): 3 fold
OR-dependent activation, conclusion in words (OR2T4): confirmed ligand
pEC50 (OR2A7; EC50, OR2A7 yeast sensor, GFP expression, 4 h, 0-1000 μM chemical, 1% DMSO): 3.39
increase in the signal after activation (OR2A7; OR2A7, dose-response curve, compared to DMSO control): > 2 fold
increase in percent GFP expression compared to the no receptor control (OR2A7; OR2A7 vs empty-vector control strain): 2.3 fold
OR-dependent activation, conclusion in words (OR2A7): confirmed ligand

CCCCCCCCCCCC(=O)O [dodecanoic, lauric acid]
increase in the signal after activation (OR51B5): > 2 fold

CC(C)=CCC/C(C)=C/CC/C(C)=C/CO [farnesol]
pEC50 (OR51B5; EC50, OR51B5 yeast sensor, GFP expression, 4 h, 0-1000 μM chemical, 1% DMSO): 3.74
increase in the signal after activation (OR51B5): > 2 fold
OR-dependent activation, conclusion in words (OR51B5; OR51B5, on/off behavior of the response): nonspecifically activates GFP expression
increase in percent GFP expression compared to the no receptor control (OR51B5; OR51B5 vs empty-vector control strain): 3 fold
increase in the signal after activation (OR2T4): > 2 fold
OR-dependent activation, conclusion in words (OR2T4): not a ligand
EC50 (OR2T4; OR2T4 yeast sensor, GFP expression, 4 h, 0-1000 μM chemical, 1% DMSO): could not be fitted
EC50 (OR2A7; OR2A7 yeast sensor, GFP expression, 4 h, 0-1000 μM chemical, 1% DMSO): do not fit a dose–response curve
increase in the signal after activation (OR2A42; OR2A42, dose-response curve, compared to DMSO control): 2 fold
OR-dependent activation, conclusion in words (OR2A42; OR2A42 vs no OR control): not a ligand
EC50 (fit to dose-response equation) (OR2A42; OR2A42 yeast sensor, GFP expression): could not be fitted
EC50 (fit to dose-response curve) (OR2W3; OR2W3 yeast sensor, GFP expression, Figure S6): do not fit a dose–response curve

CC(C)=CCC/C(C)=C\CO [nerol]
signal after activation (in words) (OR2W3; OR2W3, dose-response curve, Figure S1): did not result in a significant increase in the signal after activation

C=C1CCC2CC1C2(C)C (stereo not drawn) [β-pinene, beta-pinene]
weaker response than with α-pinene (OR2A7; OR2A7, response relative to α-pinene): 18%

CCCCCCCCCCC=O [undecanal]
increase in the signal after activation (OR2L13): > 2 fold
increase in the signal after activation (OR2T4): > 2 fold
increase in percent GFP expression compared to the no receptor control (OR2T4): 2.3 fold
OR-dependent activation, conclusion in words (OR2T4): confirmed ligand

CCCCCCCCCCCCO [dodecanol, 1-dodecanol]
increase in the signal after activation (OR2L13): > 2 fold
